Test results reported in ChEMBL document CHEMBL1126207, “Base-catalyzed isomerization of retinoic acid. Synthesis and differentiation-inducing activities of 14-alkylated all-trans-, 13-cis-, and 20,14-retro-retinoic acids” (1992).
The source made the active and inactive calls. The rule behind the calls is not given here.

tested on: HL-60; assay: Concentration required for 50% inhibition of differentiation-inducing activity against human promyelocytic leukemia cell line HL-60; format: functional; details: read-out: ED50 (the source's name)
How it was run: (§1)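 HL-60 cells kept in suspension in RPMI1640 with 5% FCS plus penicillin G/streptomycin, 37 °C, 5% CO2. Seeded near 8 × 10^4 cells/mL, compound added from 0.2 mM ethanol stock (final ethanol below 0.5%), 4-day incubation. Differentiation by NBT reduction (20 min, 37 °C, 0.2% NBT with TPA), formazan-positive cells counted on ≥200 cells; ED50 taken from NBT data; retinoic acid run concurrently.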

| SMILES | EC50 [nM] |
| --- | --- |
| CC1=C(/C=C/C(C)=C/C=C/C(C)=C(\C)C(=O)O)C(C)(C)CCC1 | 13 |
| CC\C(C(=O)O)=C(C)/C=C/C=C(C)/C=C/C1=C(C)CCCC1(C)C | 680 |
| C=C(/C=C/C=C(C)/C=C/C1=C(C)CCCC1(C)C)C(C)C(=O)O (stereo not given) | 55.1 |
| CC1=C(/C=C/C(C)=C/C=C/C(C)=C/C(=O)O)C(C)(C)CCC1 [TRETINOIN] | 2.4 |
| CC1=C(/C=C/C(C)=C/C=C/C(C)=C(/C)C(=O)O)C(C)(C)CCC1 | 63 |
| C=C(/C=C/C=C(C)/C=C/C1=C(C)CCCC1(C)C)C(C)(C)C(=O)O | > 1000 |
| CC1=C(/C=C/C(C)=C/C=C/C(C)=C\C(=O)O)C(C)(C)CCC1 [ISOTRETINOIN] | 5.9 |
| C=C(/C=C/C=C(C)/C=C/C1=C(C)CCCC1(C)C)CC(=O)O | 52 |

tested on: HL-60; assay: Concentration required for 50% inhibition of differentiation-inducing activity against human promyelocytic leukemia cell line HL-60; IA is inactive; format: functional, cell-based; details: not given; how it was run: as §1

| SMILES | ED50 |
| --- | --- |
| CC1=C(/C=C/C(C)=C/C=C/C(C)=C(\C(=O)O)C(C)C)C(C)(C)CCC1 | inactive |
| CC1=C(/C=C/C(C)=C/C=C/C(C)=C(/C(=O)O)C(C)C)C(C)(C)CCC1 | inactive |
